Assay results from different studies.
Lines come from different studies, so protocols differ.
Target: Tyrosine-protein kinase SYK (SYK, Homo sapiens, UniProt P43405)

SMILES | assay | setting | remaining binding [%]
CN(CCCC(F)(F)F)c1nccc(-c2cnn3ncccc23)n1 | binding | 1 µM | 76
O=c1nc(-c2ccccn2)sc2ccccc12 | cell-free assay, competition with immobilised ligand | 1 µM | 97
N[C@@H]1CCN(c2nccc(-c3cnn4ncccc34)n2)C1 | binding | 1 µM | 100
C[C@@H]1CN(c2cc(-c3n[nH]c4ccc(OC5(C)CC5)cc34)ncn2)C[C@H](C)O1 | cell-free assay, competition with immobilised ligand | 0.1 µM | 96
CNC(=O)[C@@H]1CC[C@@H](n2c(-c3ccc4cnccc4c3)nc3ccc(C(=O)NCc4cccc(C(N)=O)c4)cc32)C1 | binding, competition with immobilised ligand | 1 µM | 99
COc1ccc2c(c1)O[C@H](c1ccc(OC)c(OC)c1)C[C@@H]2NC(=O)C1(c2ccc3c(c2)OC(F)(F)O3)CC1 | cell-free assay, competition with immobilised ligand | 1 µM | 100
COc1ncc2cc3ccccc3nc2c1C#N | cell-free assay, competition with immobilised ligand | 5 µM | 98
c1cncc(-c2cccc(Nc3nccc(NC4CCCCC4)n3)c2)c1 | binding, competition with immobilised ligand | 10 µM | 16
Cc1cnc(Nc2ccc(C(=O)N3CCC(N4CCCC4)CC3)cc2)nc1-c1cc2ccccc2s1 | binding, competition with immobilised ligand | 1 µM | 7.7
C[C@@H]1CCN(c2nccc(-c3cnn4ncccc34)n2)C1 | binding | 1 µM | 84
CCc1ccccc1C(=O)Nc1n[nH]c2c(C)c(F)c(C3C(C#N)=C(C)N(C)C(C)=C3C#N)cc12 | cell-free assay, competition with immobilised ligand | 1 µM | 100
CN(C)c1nccc(-c2cnc3ncccn23)n1 | binding | 1 µM | 78
O=C(NCCCN1CCOCC1)c1ccc(Nc2nccc(-c3cc4ccccc4s3)n2)cc1 | binding, competition with immobilised ligand | 1 µM | 17
O=C(Nc1cccnn1)N1CCC(=Cc2cccc(Oc3ccc(C(F)(F)F)cn3)c2)CC1 | cell-free assay, competition with immobilised ligand | 1 µM | 100
c1cnn2ncc(-c3ccnc(N4CCC45COC5)n3)c2c1 | binding | 1 µM | 99
COc1cnc(Nc2cccc(S(N)(=O)=O)c2)nc1N1CCN(c2ccccc2)C(=O)C1 | binding, competition with immobilised ligand | 1 µM | 100
CN(C)c1nccc(-c2cnn3ncccc23)n1 | binding | 1 µM | 100
O=C(NCC1CCOCC1)c1n[nH]cc1NC(=O)c1c(F)cccc1F | binding, competition with immobilised ligand | 1 µM | 100
Cc1cc(NC(=O)c2cccc(S(F)(F)(F)(F)F)c2)cc(-n2ccn3nc(-c4cccnc4)cc23)c1 | cell-free assay, competition with immobilised ligand | 1 µM | 95.5
O=C(NCCCN1CCOCC1)c1ccc(Nc2ncc(Cl)c(-c3ccc(Cl)s3)n2)cc1 | binding, competition with immobilised ligand | 1 µM | 34
